# TDP2 absorb – TDP2 (human) inhibition, absorbance primary screen | inhibition, % at 12.8 µM | recombinant TDP2, T5PNP hydrolysis, p-nitrophenol absorbance 415 nm | O95551 | 0.34% of 370,000 active;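 active means inhibition above the mean of all tested compounds plus 3 SD, set per campaign, cut at about 25% in these data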;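 further: 0% = DMSO with enzyme and 100% = buffer with substrate but no TDP2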
# Target sequence (O95551 whole entry, looked up): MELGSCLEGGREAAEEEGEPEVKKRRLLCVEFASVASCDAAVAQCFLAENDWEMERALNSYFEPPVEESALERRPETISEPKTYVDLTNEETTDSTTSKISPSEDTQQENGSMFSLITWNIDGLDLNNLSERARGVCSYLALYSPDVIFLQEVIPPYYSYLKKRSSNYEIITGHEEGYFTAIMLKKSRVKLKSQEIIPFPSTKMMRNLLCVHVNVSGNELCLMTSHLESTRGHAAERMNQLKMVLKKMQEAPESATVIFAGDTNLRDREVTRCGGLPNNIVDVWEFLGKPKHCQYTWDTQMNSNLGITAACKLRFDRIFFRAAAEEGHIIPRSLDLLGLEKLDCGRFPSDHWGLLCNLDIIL
#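 Evaluation: % inhibition relative to enzyme-containing and enzyme-free wells. Material: recombinant human TDP2. Benchmarks: enzyme-free and DMSO wells. Timing: enzyme reaction with compound for 2 h at 37 °C. Compound dosing: 12.8 µM only. Measured by: p-Nitrophenol epi absorbance. Reagent: T5PNP substrate at 5 mM, a TopII-DNA adduct mimic. Replication: single well per compound.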
# GSTO1 inh – GSTO1 inhibition, counter-screen for RBBP9 inhibitors. P78417. recombinant GSTO1, activity-based probe fluorescence polarization. inhibition, % at 5.96 µM. 1.1% of 300,000 active. AID 1974;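 active means inhibition above the campaign mean inhibition plus 3 SD, cut at about 35% in these data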;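 further: 0% = GSTO1-1 with DMSO and 100% = wells lacking GSTO1-1 enzyme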
# Target sequence (P78417 whole entry, looked up): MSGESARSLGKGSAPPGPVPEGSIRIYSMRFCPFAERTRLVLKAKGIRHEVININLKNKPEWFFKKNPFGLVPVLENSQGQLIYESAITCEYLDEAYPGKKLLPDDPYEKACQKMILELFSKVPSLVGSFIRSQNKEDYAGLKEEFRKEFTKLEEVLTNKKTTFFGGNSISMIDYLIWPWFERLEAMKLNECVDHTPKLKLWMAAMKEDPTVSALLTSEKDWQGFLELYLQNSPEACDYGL
# PRMT1 inh – blocks human protein arginine methyltransferase 1 | inhibition, % at 2.79 µM | AID 652257 | 1.3% of 370,000 active | Q99873 | recombinant PRMT1, activity-based probe fluorescence polarization;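 active means inhibition above about 21% made by adding two undisclosed values, limit read from the data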
# PAD4 FP inh – PAD4 (human) enzyme inhibition | Q9UM07 | recombinant PAD4, RCA probe fluorescence polarization | inhibition, % at 6.36 µM | 0.41% of 330,000 active;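 active means percent inhibition above a cutoff equal to the mean of all tested compounds plus 3 SD, cut at about 15% in these data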;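 further: 0% = PAD4 with RCA probe and DMSO and 100% = probe without PAD4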
# CTSL1 counter – blocks F. hepatica cathepsin L1 in PFM18AAP counter-screen; 0.49% of 300,000 active; inhibition, % at 5.96 µM; recombinant F. hepatica cathepsin L1, Z-Leu-Arg-MCA fluorescence;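 active means inhibition above the mean of all tested compounds plus 3 SD, set per screening campaign, cut at about 17% in these data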;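 further: 0% = plate median of test compound wells and 100% = 1 µM Z-Phe-Ala-diazomethylketone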
# GSTO1 inh conf – GSTO1 (human) inhibition, confirmation; shares compounds with GSTO1 inh; recombinant GSTO1, probe fluorescence polarization; inhibition, % at 5.96 µM; 54% of 2,400 active; AID 2176;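 active means inhibition above the primary screen's cutoff, its mean inhibition plus 3 SD, cut at about 35% in these data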;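 further: loss of polarization as inhibitors block binding of rhodamine sulfonate ester activity probe; 0% = GSTO1 with DMSO and 100% = wells lacking GSTO1 enzyme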
# GSTO1 ABPP inh – GSTO1 (human) inhibition by gel ABPP; recombinant GSTO1, gel ABPP SE-Rh probe fluorescence; 30% of 130 active; inhibition, % at 1 µM; shares compounds with GSTO1 inh; AID 463110;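 active means inhibition of the enzyme GSTO1 above about 75%, limit read from the data; inactive means inhibition below that limit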
# An asterisk follows results filed as active; · = not tested or not shown. In the library only some 2.5% were active in any assay of this set; here they are far more common.
SMILES,TDP2 absorb,GSTO1 inh,PRMT1 inh,PAD4 FP inh,CTSL1 counter,GSTO1 inh conf,others
O=C(CSc1ccccc1)NC1=NCCS1,6.3,1.1,1.2,0.9,2.1,·,
CC(=O)Oc1ccc(N(C(C)=O)S(=O)(=O)c2cccs2)c2ccccc12,7.9,51.8*,10.9,-5.4,-17.7,13.5,
COc1cccc(-c2nc(CCl)cs2)c1OC,-2.5,60.9*,3.0,-5.1,3.5,99.4*,GSTO1 ABPP inh=51.0
CO[C@@]1(NC(=O)Cc2cccs2)C(=O)N2C(C(=O)O)=C(COC(N)=O)CS[C@@H]21,3.0,0.0,14.6,-3.2,4.5,·,
CCOC(=O)c1ccc(N/C=C/C(=O)C(C)(C)C)cc1,-4.7,3.7,1.4,-0.4,3.4,·,
Cc1cc(C)cc(-c2c(C(=O)c3ccc(Br)cc3)[nH]c(N)c2C(=O)NCc2ccc(Cl)cc2)c1,-0.1,·,3.4,·,·,·,
N#C/C(=C\c1cc(O)c(O)c(O)c1)C(N)=O,-2.5,58.8*,58.6*,9.7,3.1,14.7,
COc1ccc(N(CC2CO2)S(=O)(=O)c2ccc(C)cc2)cc1 (stereo unspecified),-7.0,80.7*,-2.7,1.1,-1.8,85.3*,GSTO1 ABPP inh=26.0
CCOC(=O)C1=C(Cc2ccc(F)cc2)C(=O)c2ccccc2C1=O,30.6*,38.0*,78.6*,-37.0,-1.3,3.5,
O=C(O)Cc1c[nH]c2cccc(O)c12,0.3,42.3*,31.6*,2.5,-0.6,23.4,
Brc1cc2c(cc1C1Nc3ccccc3C3C=CCC31)OCO2 (stereo unspecified),-1.3,2.1,-0.8,0.3,1.8,·,
Oc1[nH]c2c(Cl)cc(Cl)cc2c1N=NC(=S)NCC1CCCO1 (stereo unspecified),-7.7,51.3*,-2.7,-2.8,2.0,6.9,
COc1ccc(/C=C2/SC(=S)N(CC(=O)O)C2=O)cc1OCc1ccc(Cl)cc1,-1.6,0.1,4.1,2.3,5.9,·,
CC(C)C[C@H]1COc2cc(Br)ccc2S(=O)(=O)N1Cc1cn(Cc2ccc(C(F)(F)F)cc2)nn1,5.4,·,-2.6,·,·,·,
O=C(CSc1nnc(-c2ccco2)c(-c2ccco2)n1)c1ccccc1,-2.9,43.8*,64.9*,-3.2,6.2,17.7,
COc1ccc(NC(=O)c2sc3nc(-c4cccnc4)ccc3c2N)cc1OC,11.4,2.5,4.0,-2.4,-3.2,·,
O=C(NC1CCCCN(Cc2ccc(Cl)cc2)C1=O)c1cccc(F)c1 (stereo unspecified),-9.8,·,5.6,·,·,·,
CCN(CC)c1ccc(N=Cc2cc(Br)ccc2O)cc1,-3.4,74.3*,22.2*,13.5,-4.6,6.0,
CCN(CC(=O)NC(C)(C)C)C(=O)CCl,-5.1,67.1*,4.9,-3.3,20.0*,85.6*,GSTO1 ABPP inh=11.0
O=C1COc2ccc(C(=O)NC3CC3)cc2N1,-0.9,-11.8,-1.9,0.5,-3.7,·,
COc1cc(O)cc2cc3c(c(O)c12)C(=O)CC(C)(O)O3 (stereo unspecified),0.3,47.4*,10.6,-5.4,-0.6,31.4,
Oc1ccc(-c2cn3c(n2)SCC3)cc1O,9.5,53.4*,16.9,-0.1,-8.9,4.6,
CCCCCCCCN1C(=O)[C@@H](CC(=O)NCc2ccc(OC)c(OC)c2)C[C@@]2(C(=O)OC)C1=C[C@H](COCc1ccccc1)O[C@@H]2C,-8.8,·,-1.0,·,·,·,
O=C1CSc2ccc(S(=O)(=O)CCC(=O)NC3CCCCC3)cc2N1,-7.2,53.0*,4.7,-8.2,-8.4,3.9,
CCOC(=O)CC[C@@H]1CC[C@]2(CCCN(S(=O)(=O)c3ccccc3)C2)O1,13.6,·,-2.1,·,·,·,
SMILES,TDP2 absorb,GSTO1 inh,PRMT1 inh,PAD4 FP inh,CTSL1 counter,GSTO1 inh conf,others
CC(=O)c1cc(-c2ccccc2)n(CC(=O)NCc2ccc(F)cc2)c1C,11.2,·,-1.6,·,·,·,
COC(=O)[C@H]1C[C@@]2(C)c3ccccc3N(C(=O)OC(C)(C)C)[C@H]2N1C(=O)OC(C)(C)C,-6.0,·,-0.8,·,·,·,
O=c1cc(C(Cl)(Cl)Cl)oc2c1ccc1ccccc12,-0.3,46.9*,-0.9,1.2,2.7,80.3*,
N#CCCn1cc(/C=N/O)c(-c2ccccc2)n1,4.3,-4.8,2.7,-0.4,-0.5,·,
O=S(=O)(c1ccccc1)N(CC1CO1)c1cccc2ccccc12 (stereo unspecified),0.4,75.1*,-2.2,-3.7,1.5,90.1*,GSTO1 ABPP inh=20.0
COc1cc(/C=N/n2nnnc2N)ccc1OC(C)=O,-2.2,·,2.2,·,·,·,
CC(=O)Oc1c(Cl)c(N2CCOCC2)c(OC(C)=O)c2ccccc12,-3.0,43.8*,-0.4,-4.8,-7.7,8.6,
COCCn1c(SCC(=O)N2CCCCCC2)nnc1-c1ccco1,-1.2,39.5*,5.6,-9.6,-0.3,7.3,
COC(=O)C(C(C)=O)C1=C/C(=N\S(=O)(=O)c2ccc(C)cc2)c2ccccc2C1=O (stereo unspecified),·,49.0*,·,-7.3,-1.4,9.5,
CCc1c(C#N)c(=O)[nH]c(=O)n1-c1ccccc1,7.7,-1.5,-0.1,0.6,0.0,·,
O=C(CCc1nc(-c2ccccc2F)no1)NCCc1ccc(F)cc1,6.4,·,-0.1,·,·,·,
CN(Cc1c(O)ccc2c1oc(=O)c1ccccc12)C1CCCCC1,-12.3,46.3*,7.6,0.2,-4.7,42.0*,
Cc1ccc(NC(=O)CSc2nccn(-c3ccc4c(c3)OCCO4)c2=O)cc1,11.9,15.5,19.2,-0.3,6.6,·,
Cc1ccc(S(=O)(=O)N(CC2CO2)c2cccc([N+](=O)[O-])c2)cc1 (stereo unspecified),1.8,96.7*,-1.0,-1.5,2.0,96.6*,GSTO1 ABPP inh=59.0
CCN1CCCCC(NC(=O)COCc2ccccc2)C1=O (stereo unspecified),4.8,·,2.6,·,·,·,
COc1ccc(OC)c2c1C(=O)C(Cl)=C(Cl)C2=O,-5.9,57.5*,90.9*,-7.4,-2.3,7.8,
Clc1ccc(-c2cc(-c3nnc4sc(Cc5cccs5)nn34)[nH]n2)cc1,-2.9,·,0.9,·,·,·,
CC1CCN(c2ccc(C(=O)O)cc2NS(=O)(=O)c2ccc(C(C)(C)C)cc2)CC1,-2.1,·,1.2,·,·,·,
COc1cc(OC)c(NS(=O)(=O)c2cc(C(=O)OC(C)C(=O)NC3CC3)c(Cl)cc2Cl)cc1Cl (stereo unspecified),11.9,46.4*,0.0,-1.8,-1.2,65.6*,
COC(=O)C1CN(C2CCCC2)CCS(=O)(=O)N1Cc1ccc(Cl)cc1 (stereo unspecified),-7.8,·,1.4,·,·,·,
Cc1cccc(-c2cccc3c4c([nH]c23)[C@@H]2C[C@H](N(C)C(=O)NC3CCCCC3)[C@H]([C@H](C)O)CN2CC4)c1,-13.9,·,4.6,·,·,·,
O=S(=O)(c1ccccc1)N(CC1CO1)c1ccccc1 (stereo unspecified),16.7,70.8*,-0.9,0.0,6.9,82.8*,GSTO1 ABPP inh=63.0
CCOc1ccc(S(=O)(=O)NCCC(=O)NCC(c2ccc(OC)cc2)N2CCCCC2)cc1 (stereo unspecified),-9.7,-0.4,-2.7,-4.1,1.1,·,
CCSc1nnc(NC(=O)C(C(F)(F)F)C(F)(F)F)s1,-9.1,38.5*,3.0,-4.8,2.8,48.2*,

# Bioassay records as filed in PubChem BioAssay.
